MPTP inh – mitochondrial permeability transition pore inhibitors, primary screen, biochemical, isolated mouse mitochondria, absorbance; Ca2+ swelling absorbance, 30 min; inhibition, % at 10 µM; actives 1.4% (n = 360,000);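 active means inhibition of 50% or more, scaled per plate between neutral and stimulator controls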;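 further: 0% = DMSO wells given calcium and 100% = 1 mM EGTA wells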
TAAR1 antagonist – human TAAR1 antagonists, primary screen, Fluo-8 calcium fluorescence, CHO RD-HGA16 cells; Trace amine-associated receptor 1 (Homo sapiens), Q96RJ0; antagonist; inhibition, % at 3 µM; actives 1.5% (n = 360,000); AID 624466, 2012;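 active means inhibition above a per-plate cutoff, the mean inhibition of test compounds on that plate plus 3 SD, cut at about 49% in these data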;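 further: 0% = DMSO plus EC80 beta-PEA response and 100% = DMSO alone without agonist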
Target sequence (Q96RJ0 whole entry, looked up): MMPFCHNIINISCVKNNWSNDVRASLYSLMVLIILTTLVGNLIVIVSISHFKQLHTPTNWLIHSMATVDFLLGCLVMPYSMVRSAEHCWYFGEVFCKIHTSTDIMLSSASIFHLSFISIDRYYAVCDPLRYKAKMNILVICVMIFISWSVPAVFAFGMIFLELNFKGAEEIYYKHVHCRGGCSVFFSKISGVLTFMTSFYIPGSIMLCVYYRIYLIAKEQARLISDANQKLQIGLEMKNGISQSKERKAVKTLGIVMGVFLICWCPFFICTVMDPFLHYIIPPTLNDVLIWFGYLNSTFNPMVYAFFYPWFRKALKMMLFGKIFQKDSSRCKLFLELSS
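System: CHO RD-HGA16 cells bearing hTAAR1. Reagent: EC80 β-phenethylamine stimulus. Schedule: seeding 17-24 h prior, 75-min 37 °C, 30-min RT dye loading. Signal: Fluo-8 intracellular calcium dye fluorescence, real-time kinetic reads. Read-out: % inhibition from peak post-agonist over basal fluorescence ratio. Benchmarks: vehicle wells and EC80 agonist wells. Replicates: n of 1.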
GPR7 antag – GPR7 receptor antagonists, primary screen, cell-based, fluorescence, single concentration; inhibition, % at 4.4 µM; AID 1861, 2009; actives 1.1% (n = 290,000); GPR7-expressing cells, fluorescence antagonist assay; Neuropeptides B/W receptor type 1 (Homo sapiens), P48145; in the data active means inhibition above about 16%, passing the limit was not always enough;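 further: cells stimulated with the agonist NPW; 0% = agonist with vehicle and 100% = vehicle without agonist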
Target sequence (P48145 whole entry, looked up): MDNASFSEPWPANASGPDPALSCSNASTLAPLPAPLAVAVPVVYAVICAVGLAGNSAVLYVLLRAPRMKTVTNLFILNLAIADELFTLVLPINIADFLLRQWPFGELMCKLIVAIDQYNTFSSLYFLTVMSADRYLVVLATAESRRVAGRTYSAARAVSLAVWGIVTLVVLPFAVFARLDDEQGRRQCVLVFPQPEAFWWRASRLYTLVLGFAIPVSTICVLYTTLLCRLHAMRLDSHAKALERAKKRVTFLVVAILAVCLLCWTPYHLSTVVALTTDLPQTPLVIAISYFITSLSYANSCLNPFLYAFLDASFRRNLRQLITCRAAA
TAAR1 agonist – human TAAR1 agonists, primary screen, Fluo-8 calcium fluorescence, CHO RD-HGA16 cells; Trace amine-associated receptor 1 (Homo sapiens), Q96RJ0; vehicle wells 0%, saturating PEA agonist 100%; activation, % at 3 µM; actives 0.99% (n = 360,000);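 active means activation above the mean activation of all test compounds in the run plus 3 SD, cut at about 38% in these data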
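test system = CHO RD-HGA16 cells carrying human TAAR1 plus Gα16 | schedule = 17-24 h seeding, 75 min 37 °C dye, 30 min RT | compound dosing = 3 µM single concentration | control set = DMSO and PEA EC100 | replicates = n 1 | signal = Fluo-8 fluorescence, 5 s baseline then 140 s kinetic read | measure = percent activation vs PEA EC100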
DAGLB inh – DAGLB lipase inhibitors, primary screen, biochemical, fluorescence, HTS | Diacylglycerol lipase-beta (Homo sapiens), Q8NCG7 | HEK293T DAGLB membrane lysate, EnzChek fluorogenic substrate | inhibition, % at 5.17 µM | actives 0.059% (n = 340,000) | AID 504411, 2011; in the data active means inhibition above about 34%;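 further: 0% = enzyme with vehicle and 100% = wells lacking enzyme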
nonsel antag count – nonselective antagonists in TAAR1 counter-screen cells, counter-screen for hTAAR1 antagonist project, cell-based, fluorescence, calcium; shares compounds with TAAR1 antagonist; counterscreen cell line, antagonist mode; inhibition, % at 3 µM; actives 77% (n = 2,400); AID 651780, 2012; in the data active means inhibition above about 22%;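 further: CHO-Ga16 host cells stimulated with ATP at an EC80 level; 0% = agonist EC80 plus vehicle and 100% = vehicle without agonist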
TAAR1 ant conf – human TAAR1 antagonists, retest of hits, confirmation, cell-based, fluorescence; inhibition, % at 3 µM; shares compounds with TAAR1 antagonist; actives 40% (n = 2,400); TAAR1-expressing cells, fluorescence antagonist read-out; AID 651785, 2012; in the data active means inhibition above about 49%;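 further: CHO-Ga16 host cells challenged with agonist PEA near its EC80; 0% = agonist at EC80 plus vehicle and 100% = vehicle with no agonist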
Ga16 ag counter – calcium activation in Ga16-expressing cells, counter-screen for TAAR1 antagonist project, cell-based, fluorescence | actives 18% (n = 2,400) | activation, % at 3 µM | agonist counterscreen | shares compounds with TAAR1 antagonist; in the data active means activation above about 12%;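 further: 0% = vehicle wells and 100% = saturating stimulus response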
TAAR1 ag count – TAAR1 activation by candidate antagonists – cell-based, fluorescence, counter-screen for TAAR1 antagonist project; actives 2% (n = 2,400); shares compounds with TAAR1 antagonist; activation, % at 3 µM; hTAAR1 cell line, agonist mode; in the data active means activation above about 37%;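 further: CHO cells stably expressing TAAR1 with calcium dye readout; 0% = DMSO vehicle and 100% = full agonist response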
The depositor's hits bear a star; · = not tested or not shown. Only some compounds are listed: those with a hit (about 4% of all), similar ones and a draw of the others.

SMILES	MPTP inh	TAAR1 antagonist	GPR7 antag	TAAR1 agonist	DAGLB inh	nonsel antag count	TAAR1 ant conf	Ga16 ag counter	TAAR1 ag count
Cc1ccc(OCC(=O)NNC(=S)NC(=O)c2ccc(Br)o2)c(C)c1	4	11	3	11	0	·	·	·	·
CC1(C)CC(Cc2ccc(C(=O)c3ccccc3)cc2)N(C(=O)OC(C)(C)C)N1 (centres undefined)	0	-27	·	2	-3	·	·	·	·
COc1cc(-c2cc(C(=O)Nc3ccncc3)c3ccccc3n2)cc(OC)c1OC	-1	61*	·	23	-2	28*	48	8	6
CCCC(C)(C)C(=O)N1CCC1(C)C(=O)Nc1cccc(OC)c1 (centres undefined)	0	-33	·	2	·	·	·	·	·
O=C(Nc1cccc(S(=O)(=O)C(F)F)c1)c1ccc(Cl)c(S(=O)(=O)N2CCOCC2)c1	3	74*	1	35	1	50*	65*	19*	23
COc1ccc(N(CC(=O)NCCSc2ccc(C)cc2)S(=O)(=O)c2ccccc2)c(OC)c1	1	68*	-4	9	0	22*	51*	9	11
COc1ccc(N(Cc2cc3ccccc3[nH]c2=O)S(=O)(=O)c2ccc(C)cc2)cc1	-1	55*	-17	1	-8	21	36	8	9
COc1ccc(-c2ccc3c(n2)CCCN3S(=O)(=O)c2c(C)noc2C)cc1	·	-7	·	0	·	·	·	·	·
Cc1ccccc1N=C(c1ccccc1)C1C(=O)c2ccccc2C1=O	0	38	·	1	·	·	·	·	·
O=C(c1cc(=O)[nH]c2ccccc12)N1CCN(S(=O)(=O)c2ccc3ccccc3c2)CC1	0	67*	-11	19	2	30*	49	8	6
CCCCNC(=O)c1nc(C2CCN(S(=O)(=O)c3c(OC)cccc3OC)CC2)oc1-c1ccccc1	1	3	·	2	·	·	·	·	·
CCOc1ccc(OCC)c(NC(=O)Nc2ccc3c(c2)N(C)C(=O)CS3)c1	1	56*	6	4	1	22*	28	5	0
COc1ccc(OCc2nnc(SCC(=O)N3CCCCC3)o2)cc1	-1	-10	-8	2	-1	·	·	·	·
N#Cc1ccc2nc(-c3ccc(CN4CCC(c5nc6ccccc6[nH]5)CC4)cc3)c(-c3ccccc3)nc2c1	·	66*	·	15	·	38*	48	11	17
CCn1c(SCC(=O)Nc2ccccc2N2CCCCC2)nc2c1c(=O)n(C)c(=O)n2C	2	55*	-5	13	-4	27*	47	10	10
CC(C)COc1ccc(C(=O)NNC(=O)c2ccc(=O)[nH]c2)cc1	2	103*	·	-5	2	-3	4	0	-3
COc1ccc(C(C(=O)NC(C)(C)C)n2c(-c3ccc(-c4ccccc4)cc3)nc3ccccc32)cc1 (centres undefined)	1	-39	·	3	·	·	·	·	·
CC(C)C(=O)NC(=S)Nc1ccc(S(=O)(=O)N(C)Cc2ccccc2)cc1	4	69*	3	6	-4	34*	50*	7	-2
C[C@H]1CN(C(=O)OC(C)(C)C)CCN1c1ccc(N2CCS(=O)(=O)CC2)c(C#N)c1	·	67*	·	21	·	47*	60*	16*	13
CCOC(=O)c1cc(-c2cccs2)nc2c1c(C)nn2-c1ccccn1	1	28	15	2	-5	·	·	·	·
CCC(CC)C(=O)Nc1ccc(Cl)c(Cl)c1	1	7	-16	15	-2	·	·	·	·
COc1ccc(CCNC(=O)Cc2ccc([N+](=O)[O-])cc2)cc1OC	0	-8	-9	1	1	·	·	·	·
Cc1ccc([C@H]2C[C@H](O)[C@@H](n3cc(COC(=O)c4ccccc4)nn3)CN2Cc2cccs2)cc1	1	-3	·	0	-2	·	·	·	·
CN(CCOc1ccc(Cl)cc1)C(=O)c1cc(S(=O)(=O)N2CCOCC2)ccc1N1CCCC1	1	67*	·	17	-2	21	35	7	5
COc1ccc(OC)c(S(=O)(=O)NCC2CCN(C(=O)C(=O)c3cccs3)CC2)c1	·	-5	·	1	·	·	·	·	·
SMILES	MPTP inh	TAAR1 antagonist	GPR7 antag	TAAR1 agonist	DAGLB inh	nonsel antag count	TAAR1 ant conf	Ga16 ag counter	TAAR1 ag count
O=C(Nc1ccc(Cl)c(S(=O)(=O)N2CCOCC2)c1)c1cc(-c2ccccn2)nc2ccccc12	0	63*	-15	25	-1	43*	57*	14*	13
Cc1cc(/C=C(\C#N)C(=O)NCc2cccs2)c(C)n1-c1ccccc1F	2	69*	16	2	-2	17	61*	2	4
COc1cccc(-n2nc(C(N)=O)c(O)cc2=O)c1	-1	0	-1	7	-1	·	·	·	·
CCc1nc2ccccc2c(C(=O)OCCN2C(=O)c3ccccc3C2=O)c1C	1	66*	-5	4	-10	26*	44	6	5
O=S1(=O)CC(N2CCCC2)CN1Cc1cn(Cc2ccc(C(F)(F)F)cc2)nn1 (centres undefined)	·	-13	·	2	·	·	·	·	·
COc1ccc(CN(C)C(=O)C(Cc2ccccc2)NC(=O)c2ccccc2)c(OC)c1 (centres undefined)	0	67*	·	6	0	30*	50*	5	4
COC(=O)[C@H](CCSC)NC(=O)NCc1cccs1	-1	107*	-1	12	0	-5	0	0	-2
CCCCCNC(=O)C1C(=O)Nc2ccccc2C(=O)N1c1c(C)cccc1C (centres undefined)	2	8	·	1	·	·	·	·	·
CC(=O)c1ccc(N2CCN(C(=O)c3cc4c(-c5ccccc5F)nn(C)c4s3)CC2)cc1	0	55*	21	1	1	26*	34	6	4

Assay outcomes (PubChem BioAssay)
